Measurements as given in PMC3625458 (Journal of medicinal chemistry, 2013).
Entries after “also recorded” stand apart in the source; their conditions may differ. Each block holds one molecule with its values, some of them ahead of it.

Assays:
[1] = test system: T. gondii 2F clone of the type I RH strain in HFF cells; assay: Inhibition of parasite growth in vitro in HFF monolayers; type: cell-based, Toxoplasma gondii
[2] = In vitro microsome stability assay; type: in vitro ADME; conditions: rat, liver microsomes
[3] = test system: T. gondii type II Pru-LUC strain; assay: Murine infection model of toxoplasmosis; type: in vivo, mouse; conditions: 30 days post-infection, 5 mg/kg daily i.p. for 10 days
[4] = target: CDPK1 G128M (Toxoplasma gondii, UniProt Q9BJF5, G128M); assay: CDPK1 G128M mutant kinase assay, syntide-2 peptide ELISA; type: biochemical
[5] = target: CDPK1 G128A (Toxoplasma gondii, UniProt Q9BJF5, G128A); assay: CDPK1 G128A mutant kinase assay, syntide-2 peptide ELISA; type: biochemical
[6] = target: CDPK1 G128S (Toxoplasma gondii, UniProt Q9BJF5, G128S); assay: CDPK1 G128S mutant kinase assay, syntide-2 peptide ELISA; type: biochemical
[7] = target: CDPK1 G128T (Toxoplasma gondii, UniProt Q9BJF5, G128T); assay: CDPK1 G128T mutant kinase assay, syntide-2 peptide ELISA; type: biochemical
[8] = target: human calmodulin dependent kinase II alpha (αCaMKII) (Homo sapiens, UniProt Q9UQM7); assay: CaM Kinase II Assay CycLex kit; type: biochemical
Method in brief: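 Human αCaMKII activity measured with a commercial CaM kinase II assay kit following the maker's recommendations. Test compound in serial dilutions; all samples run in triplicate. Data normalized and log-transformed, then fit by non-linear regression to a sigmoidal dose-response curve with variable slope to obtain IC50.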

[9] = test system: T. gondii highly virulent RH strain; conditions: cited from earlier work

Compound: CCc1nc(N)nc(N)c1-c1ccc(Cl)cc1 [pyrimethamine, reference compound]
treatment time required to demonstrate potent inhibition of growth ([1]; 4 h vs 24 h treatment, growth to 72 h): at least 24 h

microsomal CLint [2]: > 350 µL/min/mg
Compound: CC(C)(C)n1nc(Cc2cccc(Br)c2)c2c(N)ncnc21 [Compound 4, 3-bromo-benzyl pyrazolo [3,4-d] pyrimidine]

microsomal CLint [2]: 107 µL/min/mg
Compound: CC(C)n1nc(C(F)c2cccc(Cl)c2Cl)c2c(N)ncnc21 (centres unmarked) [Compound 26]

microsomal CLint [2]: > 350 µL/min/mg
Compound: CC(C)(C)n1nc(Cc2cccc(Cl)c2F)c2c(N)ncnc21 [Compound 18]

Compound: CC(C)(C)n1nc(Cc2cc(F)cc(F)c2)c2c(N)ncnc21 [Compound 24]
brain tissue cyst burden in surviving mice ([3]; 5 mg/kg): much more potent and uniform protection; also recorded: most effective in reducing the chronic burden of CNS infection

Compound: CC(C)n1nc(Cc2cccc(Cl)c2Cl)c2c(N)ncnc21 [Compound 11]
microsomal CLint [2]: 190 µL/min/mg
brain tissue cyst burden in surviving mice [3]: considerable variation in the reduction of cyst numbers

microsomal CLint [2]: 250 µL/min/mg
Compound: CC(C)(C)n1nc(Cc2cc(Cl)ccc2F)c2c(N)ncnc21 [Compound 10]

microsomal CLint [2]: > 350 µL/min/mg
Compound: CC(C)(C)n1nc(Cc2ccc(F)c(Cl)c2)c2c(N)ncnc21 [Compound 20]

Compound: Cc1cccc(Cc2nn(C(C)(C)C)c3ncnc(N)c23)c1 [Compound 1, 3-methyl-benzyl pyrazolo [3,4-d] pyrimidine]
IC50 [4]: > 10000 nM
sensitivity of Met gatekeeper TgCDPK1 ([4]; Gly to Met): completely insensitive
IC50 [5]: 13.7 ± 7.1 nM
shift in potency vs Gly gatekeeper ([5]; Gly to Ala): 3-5 fold
IC50 [6]: 22.9 ± 7.5 nM
shift in potency vs Gly gatekeeper ([6]; Gly to Ser): 3-5 fold
IC50 [7]: 222 ± 43.7 nM
additional decrease in inhibition ([7]; Gly to Thr, relative to Ala or Ser): 10 fold
IC50 [8]: > 10000 nM
sensitivity of human CamKIIα ([8]; Phe gatekeeper): completely resistant
microsome stability [2]: extremely unstable; also recorded: poor microsome stability

Compound: CC(C)(C)n1nc(Cc2cccc3ccccc23)c2c(N)ncnc21 [Compound 6, 1-napthylmethyl-PP]
parasite burdens ([9]; 10-fold higher doses, i.p. inoculation): modest reduction in parasite burdens
protection against lethal challenge ([9]; oral administration, RH strain): failed to protect

Compound: CC(C)(C)n1nc(Cc2cccc(Cl)c2)c2c(N)ncnc21 [Compound 3, 3-chloro-benzyl pyrazolo [3,4-d] pyrimidine]
brain tissue cyst burden in surviving mice [3]: considerable variation in the reduction of cyst numbers

microsomal CLint [2]: > 350 µL/min/mg
Compound: CC(C)n1nc(Cc2cc(F)cc(Cl)c2)c2c(N)ncnc21 [Compound 21]

Compound: CC(C)n1nc(C(O)c2cccc(Cl)c2Cl)c2c(N)ncnc21 (centres unmarked) [Compound 25]
activity against T. gondii [1]: inactive
microsomal CLint [2]: 68 µL/min/mg
